In ChEMBL document CHEMBL1152436, “Synthesis, biological evaluation, and three-dimensional in silico pharmacophore model for sigma(1) receptor ligands based on a series of substituted benzo[d]oxazol-2(3H)-one derivatives” (J Med Chem, 2009) one finds Ki data, which are given here for 30 molecules.

Experiment [1] deals with Sigma non-opioid intracellular receptor 1 (Rattus norvegicus, UniProt Q9R0C9). Briefly: Displacement of [3H](+)-pentazocine from sigma1 receptor in rat liver membrane by liquid scintillation counting. It counts as cell membranes.
Experiment [2] in a line: Displacement of [3H]DTG from sigma2 receptor in rat liver membrane by liquid scintillation counting. It counts as cell membranes. In a few lines: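 Rat liver homogenate (150 μg) incubated 120 min at room temperature with 3 nM [3H]DTG in 50 mM Tris-HCl pH 8.0. σ1 sites masked with 100 nM (+)-pentazocine; nonspecific binding with 10 μM haloperidol. At least 11 ligand concentrations, 0.1% final DMSO. Filtration on PEI-soaked GF/B filters. IC50 and nH from four-parameter fit, 2–4 determinations in duplicate, mean ± SEM.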

Sigma non-opioid intracellular receptor 1, sequence (Q9R0C9 whole entry): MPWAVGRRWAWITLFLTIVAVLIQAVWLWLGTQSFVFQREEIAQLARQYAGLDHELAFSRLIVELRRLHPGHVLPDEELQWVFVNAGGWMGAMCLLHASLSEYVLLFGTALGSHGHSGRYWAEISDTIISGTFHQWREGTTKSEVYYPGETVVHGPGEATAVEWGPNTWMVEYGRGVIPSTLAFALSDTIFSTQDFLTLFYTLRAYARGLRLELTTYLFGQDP

In experiment [1], `Cc1ccccc1CN1CCC(Cn2c(=O)oc3ccccc32)CC1` displayed a Ki of 29.8 nM.
As for `Cc1ccc(CN2CCC(Cn3c(=O)oc4ccccc43)CC2)cc1`, affinity in experiment [1] was put at a Ki of 3.07 nM.
Turning to `Cc1ccc(CN(C)CCCn2c(=O)oc3ccccc32)cc1`, the figures for the Ki in experiment [1] and in experiment [2] were 871 nM and 991 nM, respectively.
For the molecule `COc1ccccc1CN(C)CCCn1c(=O)oc2ccccc21`, the values for the Ki in experiment [1] and in experiment [2] were 1950 nM and 192 nM, respectively.
On the same counts, the results for `COc1ccc(CN(C)CCCn2c(=O)oc3ccccc32)cc1` are 83 nM and 2600 nM.
The like results for `Cc1ccc(CN(C)CCCCn2c(=O)oc3ccccc32)cc1` were, in that order, 97 nM and 22.9 nM.
As for `CN(CCCn1c(=O)oc2ccccc21)Cc1ccccc1Cl`, the Ki was found to be 2490 nM in experiment [1] and 456 nM in experiment [2].
In turn, `Cc1ccc(CN2CCC(C(=O)Nc3ccccc3)CC2)cc1` gave a Ki in experiment [1] of 105 nM. In other words, the sub-micromolar range.
Consider `CN(CCCCn1c(=O)oc2ccccc21)Cc1ccccc1Cl`, for which the results for the Ki in experiment [1] and in experiment [2] were 843 nM and 37.4 nM, respectively.
Regarding `CN(CCCCn1c(=O)oc2ccccc21)Cc1ccc(Cl)cc1`, in experiment [2], affinity was put at a Ki of 36.2 nM.
In experiment [1], `CN(CCCCn1c(=O)oc2ccccc21)Cc1cccc(Cl)c1` had a Ki of 302 nM. In other words, the sub-micromolar range.
The same measure, in the same setting: the figure for `O=C(Nc1ccccc1)C1CCN(Cc2ccccc2)CC1` is 48.1 nM.
`CN(CCCn1c(=O)oc2ccccc21)Cc1cccc(Cl)c1`: the Ki in experiment [1] stood at 3230 nM; in experiment [2], 1120 nM.
Take `CN(CCCCn1c(=O)oc2ccccc21)Cc1ccccc1`: the Ki in experiment [2] came to 120 nM.
For `COc1ccc(CN(C)CCCCn2c(=O)oc3ccccc32)cc1`, the Ki in experiment [1] amounted to 21 nM; in experiment [2], 20.8 nM.
Turning to `O=C(Nc1ccccc1)C1CCN(Cc2ccc(Cl)cc2)CC1`, the Ki in experiment [1] was 45 nM. This counts as double-digit nanomolar.
`COc1ccccc1CN(C)CCCCn1c(=O)oc2ccccc21` came in with a Ki in experiment [1] of 594 nM. This Ki is about 13-fold higher than that of the molecule before.
Consider `CN(CCCn1c(=O)oc2ccccc21)Cc1ccc(Cl)cc1`, for which the Ki in experiment [2] turned out to be 456 nM.
The molecule `Cc1ccc(CN2CCC(C(=O)NCc3ccccc3)CC2)cc1` returned a Ki in experiment [1] of 69.4 nM.
With `Cc1ccc(CN(C)CCCCn2c(=O)oc3ccccc32)c(C)c1`, the Ki was 239 nM in experiment [1] and 6.94 nM in experiment [2].
On the same counts, the results for `Cc1cccc(CN(C)CCCCn2c(=O)oc3ccccc32)c1` are 102 nM and 31.8 nM.
On the same counts, the results for `Cc1cccc(CN(C)CCCn2c(=O)oc3ccccc32)c1` are 1830 nM and 2720 nM.
With `CN(CCCn1c(=O)oc2ccccc21)Cc1ccccc1`, the Ki in experiment [2] was determined as 1120 nM.
`Cc1ccccc1CN(C)CCCn1c(=O)oc2ccccc21`: the Ki turned out to be 901 nM in experiment [1] and 1350 nM in experiment [2].
In the case of `COc1cccc(CN(C)CCCn2c(=O)oc3ccccc32)c1`, the Ki in experiment [1] worked out at 8550 nM; in experiment [2] it was 2130 nM.
Take `Cc1ccc(CN(C)CCCn2c(=O)oc3ccccc32)c(C)c1`: the inhibition constant (Ki) amounted to 1830 nM in experiment [1] and 2060 nM in experiment [2].
The like results for `COc1cccc(CN(C)CCCCn2c(=O)oc3ccccc32)c1` were, in that order, 297 nM and 187 nM.
`CC(C)=CCN1CC[C@]2(C)c3cc(O)ccc3C[C@H]1[C@H]2C` [(+)-PENTAZOCINE]: the Ki in experiment [2] came out at 327 nM.
For the molecule `Cc1ccccc1NC(=N)Nc1ccccc1C` [DITOLYLGUANIDINE], the Ki in experiment [2] is 130 nM.
Same read-out and setting: the value for `O=C(CCCN1CCC(O)(c2ccc(Cl)cc2)CC1)c1ccc(F)cc1` [HALOPERIDOL] was 235 nM.
